Active and inactive are the calls of the source. No cut-off for these calls is given here.
Experiments:
[1] = Cytotoxicity against mouse Hepa 1c1c7 cells assessed as cell viability at 12.5 uM after 24 hrs by MTT assay; type: functional; details: Hepa-1c1c7, 24 h, read-out: Activity
How it was run: (§1)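 Hepa 1c1c7 murine hepatoma cells exposed for 24 h to compound from DMSO stock, serially diluted to final […], with DMSO ≤1% final. MTT then added for 3 h, cells lysed, and formazan read at 590 nm. Blank-subtracted absorbance expressed as % of untreated control wells. Mean of at least three independent determinations.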

Hepa 1c1c7 [2] = test: Induction of quinone reductase activity in mouse Hepa 1c1c7 cells at 12.5 uM after 24 hrs relative to control; type: cell-based
How it was run: (§2)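 Cells seeded at 10⁴/well and grown 24 h in α-MEM with 10% FCS, 5% CO₂, 37 °C. They were then exposed 24 h to compound (DMSO ≤0.5% final), using the same concentration as the viability test. Lysis used digitonin/EDTA. MTT-coupled menadione reduction mix was added (Tris pH 7.4, FAD, G6P, NADP, G6PDH). Reaction stopped after 5 min with dicoumarol and read at 590 nm. Result is blank-corrected treated/control (0.5% DMSO) ratio, mean ± SD, n = 3. Lines 12-14 used the c1 mutant, which lacks CYP1A1-dependent AHH activity.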

Hepa 1c1c7c1 [3] = test: Induction of quinone reductase in mouse mutant Hepa 1c1c7c1 cells at 12.5 uM after 24 hrs relative to control; type: cell-based; how it was run: as §2
[4] = Cytotoxicity against mouse Hepa 1c1c7 cells assessed as cell viability at 1 uM after 24 hrs by MTT assay; type: functional; details: Hepa-1c1c7, 24 h, read-out: Activity; how it was run: as §1
Hepa 1c1c7 [5] = test: Induction of quinone reductase activity in mouse Hepa 1c1c7 cells at 1 uM after 24 hrs relative to control; type: cell-based; how it was run: as §2
[6] = ABTS radical scavenging activity assessed as trolox equivalent antioxidant capacity; type: functional
How it was run: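 ABTS radical cation diluted in PBS pH 7.4 to absorbance 0.700 (±0.02) at 734 nm, 25 °C. Compound added from ethanol stock. Absorbance decrease read at 1, 3 and 5 min. Percent reduction at 5 min plotted against concentration ([…] as printed); slope divided by Trolox slope gives TEAC. Run at least three times on separate occasions.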

[7] = Cytotoxicity against mouse Hepa 1c1c7 cells assessed as cell viability at 5 uM after 24 hrs by MTT assay; type: functional; details: Hepa-1c1c7, 24 h, read-out: Activity; how it was run: as §1
Hepa 1c1c7 [8] = test: Induction of quinone reductase activity in mouse Hepa 1c1c7 cells at 5 uM after 24 hrs relative to control; type: cell-based; how it was run: as §2
Hepa 1c1c7 [9] = test: Induction of quinone reductase activity in mouse Hepa 1c1c7 cells assessed as concentration required to double the enzyme activity; type: cell-based
How it was run: (§3)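 Hepa 1c1c7 wild-type or AHH-deficient c1 mutant cells, 10⁴ per well, grown for 24 h in α-MEM with 10% FCS at 37 °C and 5% CO₂, then exposed to compound from DMSO stock (final DMSO ≤0.5%) for 24 h. Cells were digitonin/EDTA-lysed and given an NADP/G6P-regenerating mix with FAD, MTT and menadione for 5 min. The reaction was stopped with dicoumarol and read at 590 nm; CD is the concentration doubling QR activity versus the DMSO control.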

Hepa 1c1c7c1 [10] = test: Induction of quinone reductase activity in mouse mutant Hepa 1c1c7c1 cells assessed as concentration required to double the enzyme activity; type: cell-based; how it was run: as §3
[11] = Cytotoxicity against mouse Hepa 1c1c7 cells assessed as cell viability at 25 uM after 24 hrs by MTT assay; type: functional; details: Hepa-1c1c7, 24 h, read-out: Activity; how it was run: as §1
Hepa 1c1c7 [12] = test: Induction of quinone reductase activity in mouse Hepa 1c1c7 cells at 25 uM after 24 hrs relative to control; type: cell-based; how it was run: as §2
[13] = Cytotoxicity against mouse Hepa 1c1c7 cells assessed as cell viability at 6.3 uM after 24 hrs by MTT assay; type: functional; details: Hepa-1c1c7, 24 h, read-out: Activity; how it was run: as §1
Hepa 1c1c7 [14] = test: Induction of quinone reductase activity in mouse Hepa 1c1c7 cells at 6.3 uM after 24 hrs relative to control; type: cell-based; how it was run: as §2

Compound | viability at 12.5 µM [1] | Activity (Hepa 1c1c7 [2]) | viability at 1 µM [4] | Activity (Hepa 1c1c7 [5]) | also measured
COc1ccccc1/C=C/c1ccccc1OC | 82% | 1.81 |  |  | fold induction (Hepa 1c1c7c1 [3]): < 1
COc1ccc(/C=C\c2ccccc2OC)cc1 |  |  | 56% | < 1 | 
COc1ccc(/C=C/c2c(OC)cccc2OC)cc1 | 90% | 1.92 |  |  | Activity (Hepa 1c1c7c1 [3]): 1.05 µM
COc1ccc(/C=C\c2ccc(OC)c(O)c2)cc1 |  |  |  |  | Activity [6]: 1.11; viability at 5 µM [7]: 75%; Activity (Hepa 1c1c7 [8]): < 1
O=c1cc(-c2ccccc2)oc2ccc3ccccc3c12 |  |  |  |  | Activity (Hepa 1c1c7 [9]): 0.028 µM; Activity (Hepa 1c1c7c1 [10]): inactive
COc1ccc(/C=C/c2ccccc2O)cc1 [2-hydroxy-4'-methoxystilbene] | 80% | 1.13 |  |  | 
COc1ccc(/C=C/c2cc(O)cc(O)c2)cc1 [RESVERATROL 4'-METHYL ETHER] | 87% | 1.14 |  |  | Activity [6]: 2.49
Oc1cc(O)cc(/C=C/c2ccccc2)c1 [PINOSYLVIN] | 61% | 1.07 |  |  | Activity [6]: 2.04
COc1ccc(/C=C\c2cc(OC)cc(OC)c2)cc1 [8Z-3,4',5-TRIMETHOXYSTILBENE] |  |  | 82% | < 1 | 
COc1ccc(/C=C/c2ccc(OC)cc2)cc1 | 67% | 1.14 |  |  | 
COc1ccc(/C=C\c2ccc(OC)cc2OC)cc1 |  |  | 85% | < 1 | 
COc1ccc(/C=C\c2cc(OC)c(OC)c(OC)c2)cc1 |  |  | 88% | < 1 | 
COc1ccc(/C=C\c2ccc(OC)cc2)cc1 | 64% | 1.06 |  |  | 
COc1ccc(/C=C\c2cccc(O)c2)cc1 |  |  |  |  | Activity [6]: 1.04; viability at 5 µM [7]: 90%; Activity (Hepa 1c1c7 [8]): < 1
Oc1ccc(/C=C/c2cc(O)cc(O)c2)cc1 [RESVERATROL] | 80% | 1.24 |  |  | Activity [6]: 2.74; fold induction (Hepa 1c1c7c1 [3]): 1.16; viability at 25 µM [11]: 55%; Activity (Hepa 1c1c7 [12]): 1.5
COc1ccc(/C=C/c2cccc(O)c2)cc1 | 81% | 1.08 |  |  | Activity [6]: 1.11
COc1ccc(/C=C/c2ccccc2OC)cc1 | 58% | 2.04 |  |  | viability at 6.3 µM [13]: 73%; Activity (Hepa 1c1c7 [14]): 1.8; fold induction (Hepa 1c1c7c1 [3]): 1.14
COc1ccc(/C=C/c2cc(OC)cc(OC)c2)cc1 [TRISMETHOXYRESVERATROL] |  |  | 94% | < 1 | 
COc1ccc(/C=C/c2ccc(OC)c(O)c2)cc1 | 77% | 1.33 |  |  | Activity [6]: 1.29
COc1ccc(/C=C\c2cc(O)cc(O)c2)cc1 | 96% | 1.04 |  |  | Activity [6]: 1.86
C[S+]([O-])CCCCN=C=S (stereo unspecified) |  |  |  |  | Activity (Hepa 1c1c7 [9]): 0.26 µM; Activity (Hepa 1c1c7c1 [10]): 0.28 µM
COc1ccc(/C=C/c2ccc(OC)c(OC)c2)cc1 |  |  | 100% | < 1 | 
COc1ccc(/C=C/c2ccc(OC)cc2OC)cc1 | 58% | 1.18 |  |  | 
COc1ccc(/C=C\c2cccc(OC)c2)cc1 |  |  | 92% | < 1 | 
COc1ccc(/C=C\c2ccc(OC)c(OC)c2)cc1 [7Z-3,4,4'-TRIMETHOXYSTILBENE] |  |  | 86% | < 1 | 
COc1ccc(/C=C/c2cc(OC)c(OC)c(OC)c2)cc1 |  |  | 86% | < 1 | 
COc1ccc(/C=C/c2cccc(OC)c2)cc1 | 90% | 1.44 |  |  | fold induction (Hepa 1c1c7c1 [3]): < 1

Reference: ChEMBL document CHEMBL1147212, “Quinone reductase induction activity of methoxylated analogues of resveratrol” (2007)
